Laboratory results: ChEMBL document CHEMBL4118244, “Design, synthesis and biological evaluation of benzofuran appended benzothiazepine derivatives as inhibitors of butyrylcholinesterase and antimicrobial agents” (Bioorg Med Chem, 2018)
Converted amounts (≈) assume the structure as drawn. The source made the active and inactive calls. The calls are words filed in the database; no cut-off is given here.

How the values were obtained:
Candida albicans [1] = experiment: Antifungal activity against Candida albicans ATCC 10231 assessed as diameter of inhibition zone at 200 ug per disc after 48 hrs by agar disc diffusion method; assay type: functional; conditions: ATCC 10231, 48 h, read-out: DIZ
How it was run: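 Yeast tested by agar disc diffusion. Compounds at 20 mg mL⁻¹ in DMSO, filter-sterilised. 6 mm discs carried 10 µl (200 µg per disc), with DMSO discs as negative control. Incubation 48 h at 30 °C. Zone diameter was averaged over 3 repeats (±1 mm).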

Bacillus spizizenii [2] = experiment: Antibacterial activity against Bacillus subtilis ATCC 6633 assessed as diameter of inhibition zone at 200 ug per disc after 24 hrs by agar disc diffusion method; assay type: functional; conditions: for zone of inhibition at 200 µg/disc: ATCC 6633, 24 h, read-out: DIZ
How it was run: (§1)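 Agar disc diffusion. Compounds at 20 mg mL⁻¹ in DMSO, filter-sterilised. 100 µL of 10⁸ CFU mL⁻¹ bacteria spread on nutrient agar. 6 mm discs carried 10 µl (200 µg per disc), with DMSO discs as negative control. Incubation 24 h at 37 °C. Read-out is inhibition zone diameter, mean of 3 repeats (±1 mm).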

Aspergillus niger [3] = experiment: Antifungal activity against Aspergillus niger ATCC 16404; assay type: functional
Aspergillus brasiliensis [4] = experiment: Antifungal activity against Aspergillus brasiliensis PTCC 5011; assay type: functional
Bacillus spizizenii [5] = experiment: Antibacterial activity against Bacillus subtilis ATCC 6633; assay type: functional
Staphylococcus aureus [6] = experiment: Antibacterial activity against Staphylococcus aureus ATCC 29737; assay type: functional
Candida albicans [7] = experiment: Antifungal activity against Candida albicans ATCC 10231; assay type: functional
Staphylococcus aureus [8] = experiment: Antibacterial activity against Staphylococcus aureus ATCC 29737 assessed as diameter of inhibition zone at 200 ug per disc after 24 hrs by agar disc diffusion method; assay type: functional; conditions: ATCC 29737, 24 h, read-out: DIZ; how it was run: as §1
Aspergillus niger [9] = experiment: Antifungal activity against Aspergillus niger ATCC 16404 assessed as diameter of inhibition zone at 200 ug per disc after 72 hrs by agar disc diffusion method; assay type: functional; conditions: ATCC 16404, 72 h, read-out: DIZ
How it was run: (§2)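 Agar disc diffusion against mold. Compounds at 20 mg mL⁻¹ in DMSO, filter-sterilised. 6 mm discs carried 10 µl (200 µg per disc), with DMSO discs as negative control. Incubation 72 h at 30 °C. Read-out is growth inhibition zone diameter, mean of 3 repeats (±1 mm).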

[10] = system: Staphylococcus epidermidis; experiment: Antibacterial activity against Staphylococcus epidermidis ATCC 12228; assay type: functional
Cholinesterase = Cholinesterase (Equus caballus, UniProt P81908); experiment: Inhibition of equine serum BChE using butyrylthiocholine iodide as substrate pretreated for 15 mins followed by substrate addition measured for 6 mins by Ellman's method; conditions: read-out: IC50
How it was run: (§3)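 Ellman spectrophotometric assay in 0.1 M phosphate buffer pH 8.0 with DTNB, 25 °C. AChE (electric eel, Type V-S) or BChE was preincubated 15 min with compound before adding acetylthiocholine iodide or butyrylthiocholine iodide, respectively. Absorbance change at 412 nm was read for 6 min. Five concentrations were tested in triplicate, corrected by a nonenzymatic blank, with a no-inhibitor reference.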

Aspergillus brasiliensis [11] = experiment: Antifungal activity against Aspergillus brasiliensis PTCC 5011 assessed as diameter of inhibition zone at 200 ug per disc after 72 hrs by agar disc diffusion method; assay type: functional; conditions: PTCC 5011, 72 h, read-out: DIZ; how it was run: as §2
[12] = target: Acetylcholinesterase (Electrophorus electricus) (UniProt O42275); experiment: Inhibition of electric eel AChE using acetylthiocholine iodide as substrate pretreated for 15 mins followed by substrate addition measured for 6 mins by Ellman's method; how it was run: as §3
[13] = system: Staphylococcus epidermidis; experiment: Antibacterial activity against Staphylococcus epidermidis ATCC 12228 assessed as diameter of inhibition zone at 200 ug per disc after 24 hrs by agar disc diffusion method; assay type: functional; conditions: for zone of inhibition at 200 µg/disc: ATCC 12228, 24 h, read-out: DIZ; how it was run: as §1
Shigella dysenteriae [14] = experiment: Antibacterial activity against Shigella dysenteriae PTCC 1188 assessed as diameter of inhibition zone at 200 ug per disc after 24 hrs by agar disc diffusion method; assay type: functional; how it was run: as §1
Klebsiella pneumoniae [15] = experiment: Antibacterial activity against Klebsiella pneumoniae ATCC 10031; assay type: functional
Proteus vulgaris [16] = experiment: Antibacterial activity against Proteus vulgaris PTCC 1182 assessed as diameter of inhibition zone at 200 ug per disc after 24 hrs by agar disc diffusion method; assay type: functional; how it was run: as §1
Salmonella paratyphi [17] = experiment: Antibacterial activity against Salmonella paratyphi A serotype ATCC 5702 assessed as diameter of inhibition zone at 200 ug per disc after 24 hrs by agar disc diffusion method; assay type: functional; how it was run: as §1
Pseudomonas aeruginosa [18] = experiment: Antibacterial activity against Pseudomonas aeruginosa ATCC 27853; assay type: functional
Klebsiella pneumoniae [19] = experiment: Antibacterial activity against Klebsiella pneumoniae ATCC 10031 assessed as diameter of inhibition zone at 200 ug per disc after 24 hrs by agar disc diffusion method; assay type: functional; how it was run: as §1
Escherichia coli [20] = experiment: Antibacterial activity against Escherichia coli ATCC 10536; assay type: functional
Pseudomonas aeruginosa [21] = experiment: Antibacterial activity against Pseudomonas aeruginosa ATCC 27853 assessed as diameter of inhibition zone at 200 ug per disc after 24 hrs by agar disc diffusion method; assay type: functional; conditions: ATCC 27853, 24 h, read-out: DIZ; how it was run: as §1
Shigella dysenteriae [22] = experiment: Antibacterial activity against Shigella dysenteriae PTCC 1188; assay type: functional
Proteus vulgaris [23] = experiment: Antibacterial activity against Proteus vulgaris PTCC 1182; assay type: functional
Escherichia coli [24] = experiment: Antibacterial activity against Escherichia coli ATCC 10536 assessed as diameter of inhibition zone at 200 ug per disc after 24 hrs by agar disc diffusion method; assay type: functional; conditions: ATCC 10536, 24 h, read-out: DIZ; how it was run: as §1
Salmonella paratyphi [25] = experiment: Antibacterial activity against Salmonella paratyphi A serotype ATCC 5702; assay type: functional; conditions: Salmonella enterica subsp. enterica serovar Paratyphi A

Chain of Acetylcholinesterase (Electrophorus electricus) (O42275 24-633 limits assumed): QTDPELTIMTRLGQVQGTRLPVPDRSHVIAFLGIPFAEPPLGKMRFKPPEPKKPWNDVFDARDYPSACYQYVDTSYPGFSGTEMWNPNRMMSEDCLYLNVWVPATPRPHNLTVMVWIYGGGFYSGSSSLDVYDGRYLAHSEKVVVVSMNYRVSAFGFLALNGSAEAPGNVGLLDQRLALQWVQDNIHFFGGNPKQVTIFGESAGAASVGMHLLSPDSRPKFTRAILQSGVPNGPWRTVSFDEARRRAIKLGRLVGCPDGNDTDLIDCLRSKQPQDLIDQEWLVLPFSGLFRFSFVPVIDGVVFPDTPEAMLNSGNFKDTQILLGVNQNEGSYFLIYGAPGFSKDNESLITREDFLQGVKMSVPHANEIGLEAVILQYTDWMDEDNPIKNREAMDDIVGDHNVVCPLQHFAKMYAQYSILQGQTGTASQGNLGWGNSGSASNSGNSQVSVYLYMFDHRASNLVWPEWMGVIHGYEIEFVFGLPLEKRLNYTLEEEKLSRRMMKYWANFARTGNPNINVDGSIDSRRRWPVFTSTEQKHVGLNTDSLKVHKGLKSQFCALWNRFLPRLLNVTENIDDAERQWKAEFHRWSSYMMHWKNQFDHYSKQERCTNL
Chain of Cholinesterase (P81908 whole entry): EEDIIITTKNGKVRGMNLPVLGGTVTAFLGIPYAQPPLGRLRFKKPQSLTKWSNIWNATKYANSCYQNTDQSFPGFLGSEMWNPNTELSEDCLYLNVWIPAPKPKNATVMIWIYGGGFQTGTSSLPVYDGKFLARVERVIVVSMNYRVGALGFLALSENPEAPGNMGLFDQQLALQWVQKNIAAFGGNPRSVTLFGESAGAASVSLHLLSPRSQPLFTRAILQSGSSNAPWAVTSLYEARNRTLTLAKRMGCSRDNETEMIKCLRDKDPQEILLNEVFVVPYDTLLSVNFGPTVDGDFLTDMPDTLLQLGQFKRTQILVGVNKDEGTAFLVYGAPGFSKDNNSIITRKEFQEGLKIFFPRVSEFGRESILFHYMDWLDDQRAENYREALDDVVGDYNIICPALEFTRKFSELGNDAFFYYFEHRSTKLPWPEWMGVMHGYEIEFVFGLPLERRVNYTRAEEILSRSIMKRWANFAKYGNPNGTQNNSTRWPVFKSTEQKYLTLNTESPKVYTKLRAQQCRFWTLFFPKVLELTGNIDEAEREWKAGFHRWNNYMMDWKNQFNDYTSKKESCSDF

Compound: c1ccc2c(c1)N=C(c1cc3ccccc3o1)CC(c1cccc3ccccc13)S2 (stereo not drawn)
- zone of inhibition at 200 µg/disc (Candida albicans [1]): 14 mm
- zone of inhibition at 200 µg/disc (Bacillus spizizenii [2]): < 6 mm
- MIC (Aspergillus niger [3]): inactive
- MIC (Aspergillus brasiliensis [4]): inactive
- MIC (Bacillus spizizenii [5]): inactive
- MIC (Staphylococcus aureus [6]): 5 µg/mL (≈ 12.3 µM)
- MIC (Candida albicans [7]): 25 µg/mL (≈ 61.6 µM)
- zone of inhibition at 200 µg/disc (Staphylococcus aureus [8]): 10 mm
- zone of inhibition at 200 µg/disc (Aspergillus niger [9]): < 6 mm
- MIC [10]: 5 µg/mL (≈ 12.3 µM)
- IC50 (Cholinesterase): 63 µM
- zone of inhibition at 200 µg/disc (Aspergillus brasiliensis [11]): < 6 mm
- inhibition [12]: inactive
- zone of inhibition at 200 µg/disc [13]: 9 mm

Compound: COc1cccc2cc(C3=Nc4ccccc4SC(c4ccccc4)C3)oc12 (stereo not drawn)
- IC50 (Cholinesterase): 2.5 µM
- inhibition [12]: inactive

Compound: COc1cccc(C2CC(c3cc4ccccc4o3)=Nc3ccccc3S2)c1 (stereo not drawn)
- IC50 (Cholinesterase): 4.1 µM
- inhibition [12]: inactive

Compound: Cc1ccc(C2CC(c3cc4cc(Br)ccc4o3)=Nc3ccccc3S2)cc1 (stereo not drawn)
- IC50 (Cholinesterase): 8.5 µM
- inhibition [12]: inactive

Compound: Oc1ccc(C2CC(c3cc4ccccc4o3)=Nc3ccccc3S2)cc1 (stereo not drawn)
- IC50 (Cholinesterase): 14 µM
- inhibition [12]: inactive

Compound: COc1cccc(C2CC(c3cc4cc(Br)ccc4o3)=Nc3ccccc3S2)c1 (stereo not drawn)
- IC50 (Cholinesterase): 1 µM
- inhibition [12]: inactive

Compound: GENTAMICIN
- inhibition zone (IZ) (Bacillus spizizenii [2]): 21 mm
- inhibition zone (IZ) (Shigella dysenteriae [14]): 18 mm
- MIC (Klebsiella pneumoniae [15]): 0.25 µg/mL
- inhibition zone (IZ) (Proteus vulgaris [16]): 23 mm
- inhibition zone (IZ) (Salmonella paratyphi [17]; Salmonella enterica subsp. enterica serovar Paratyphi A): 21 mm
- MIC (Pseudomonas aeruginosa [18]): inactive
- inhibition zone (IZ) (Klebsiella pneumoniae [19]): 22 mm
- inhibition zone (IZ) [13]: 35 mm

Compound: COc1ccccc1C1CC(c2cc3cc(Br)ccc3o2)=Nc2ccccc2S1 (stereo not drawn)
- IC50 (Cholinesterase): 1.8 µM
- inhibition [12]: inactive

Compound: CO[C@H]1/C=C/O[C@@]2(C)Oc3c(C)c(O)c4c(O)c(c(/C=N/N5CCN(C)CC5)c(O)c4c3C2=O)NC(=O)/C(C)=C\C=C\[C@H](C)[C@H](O)[C@@H](C)[C@@H](O)[C@@H](C)[C@H](OC(C)=O)[C@@H]1C [RIFAMPIN]
- MIC (Escherichia coli [20]): 0.5 µg/mL (≈ 0.608 µM)
- zone of inhibition at 200 µg/disc (Bacillus spizizenii [2]): 13 mm
- zone of inhibition at 200 µg/disc (Shigella dysenteriae [14]; PTCC 1188, 24 h, read-out: DIZ): 8 mm
- zone of inhibition at 200 µg/disc (Pseudomonas aeruginosa [21]): < 6 mm
- MIC (Bacillus spizizenii [5]): 0.125 µg/mL (≈ 0.152 µM)
- MIC (Shigella dysenteriae [22]): 0.25 µg/mL (≈ 0.304 µM)
- MIC (Staphylococcus aureus [6]): 0.25 µg/mL (≈ 0.304 µM)
- MIC (Klebsiella pneumoniae [15]): 0.25 µg/mL (≈ 0.304 µM)
- zone of inhibition at 200 µg/disc (Staphylococcus aureus [8]): 10 mm
- MIC [10]: 0.25 µg/mL (≈ 0.304 µM)
- MIC (Proteus vulgaris [23]): 0.125 µg/mL (≈ 0.152 µM)
- zone of inhibition at 200 µg/disc (Proteus vulgaris [16]; PTCC 1182, 24 h, read-out: DIZ): 10 mm
- zone of inhibition at 200 µg/disc (Escherichia coli [24]): 11 mm
- MIC (Salmonella paratyphi [25]): inactive
- zone of inhibition at 200 µg/disc (Salmonella paratyphi [17]; Salmonella enterica, ATCC 5702, 24 h, read-out: DIZ): < 6 mm
- MIC (Pseudomonas aeruginosa [18]): inactive
- zone of inhibition at 200 µg/disc (Klebsiella pneumoniae [19]; ATCC 10031, 24 h, read-out: DIZ): 7 mm
- zone of inhibition at 200 µg/disc [13]: 40 mm

Compound: COc1ccc(C2CC(c3cc4ccccc4o3)=Nc3ccccc3S2)cc1 (stereo not drawn)
- IC50 (Cholinesterase): 4 µM
- inhibition [12]: inactive

Compound: O=[N+]([O-])c1ccc2oc(C3=Nc4ccccc4SC(c4c[nH]c5ccccc45)C3)cc2c1 (stereo not drawn)
- IC50 (Cholinesterase): 72 µM
- inhibition [12]: inactive

Compound: COc1cccc2cc(C3=Nc4ccccc4SC(c4ccc(O)cc4)C3)oc12 (stereo not drawn)
- IC50 (Cholinesterase): 4.1 µM
- inhibition [12]: inactive
